Assay results published in ChEMBL document CHEMBL1121717, “Tetrahydro-2-benzoxepins: a novel family of hypotensives” (1981).
Activity calls are given as the source filed them. The rule behind the calls is not given here.

Tests used:
Felis catus [1] = assay: Effect of compound on heart rate was measured in baroreceptor denervated cats at time 20min, after iv administration of 1.0 mg/kg; assay type: functional
Outline: (§1)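 Cats of either sex anesthetized i.p. with sodium diallylbarbituric acid (60 mg/kg) plus urethane (240 mg/kg), placed in stereotaxic frame, tracheal tube inserted; femoral artery cannulated for arterial pressure, femoral vein for drug. Sympathetic activity recorded from preganglionic splanchnic nerve. 1.0 mg/kg iv; n = 6 treated, n = 8 vehicle; MAP, HR and % SNA (0 min = 100) read at 0–60 min; mean ± error.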

Rattus norvegicus [2] = assay: Oral hypotensive activity of compound was tested in conscious rats after oral administration at 50 mg/Kg dose; -49/-52; assay type: functional, organism-based
Felis catus [3] = assay: Effect of compound on heart rate was measured in baroreceptor denervated cats at time 40min, after iv administration of 1.0 mg/kg; assay type: functional; outline: as §1
Felis catus [4] = assay: Effect of compound on heart rate was measured in baroreceptor denervated cats at time 5min, after iv administration of 1.0 mg/kg; assay type: functional; outline: as §1
Felis catus [5] = assay: Effect of compound on blood pressure was measured in baroreceptor denervated cats at time 0 min, after iv administration of 1.0 mg/kg; assay type: functional; outline: as §1
Felis catus [6] = assay: Effect of compound on sympathetic nerve activity was measured in baroreceptor denervated cats at time 20min, after iv administration of 1.0 mg/kg; assay type: functional; outline: as §1
Felis catus [7] = assay: Effect of compound on heart rate was measured in baroreceptor denervated cats at time 0min, after iv administration of 1.0 mg/kg; assay type: functional; outline: as §1
Rattus norvegicus [8] = assay: Oral hypotensive activity of compound was tested in conscious rats after oral administration at 5 mg/Kg dose; -24/-9; assay type: functional, organism-based
Felis catus [9] = assay: Effect of compound on blood pressure was measured in baroreceptor denervated cats at time 60min, after iv administration of 1.0 mg/kg; assay type: functional; outline: as §1
Felis catus [10] = assay: Effect of compound on blood pressure was measured in baroreceptor denervated cats at time 20min, after iv administration of 1.0 mg/kg; assay type: functional; outline: as §1
Felis catus [11] = assay: Effect of compound on sympathetic nerve activity was measured in baroreceptor denervated cats at time 10min, after iv administration of 1.0 mg/kg; assay type: functional; outline: as §1
Felis catus [12] = assay: Effect of compound on heart rate was measured in baroreceptor denervated cats at time 60min, after iv administration of 1.0 mg/kg; assay type: functional; outline: as §1
Felis catus [13] = assay: Effect of compound on blood pressure was measured in baroreceptor denervated cats at time 5min, after iv administration of 1.0 mg/kg; assay type: functional; outline: as §1
Felis catus [14] = assay: Effect of compound on sympathetic nerve activity was measured in baroreceptor denervated cats at time 60min, after iv administration of 1.0 mg/kg; assay type: functional; outline: as §1
Felis catus [15] = assay: Effect of compound on blood pressure was measured in baroreceptor denervated cats at time 10min, after iv administration of 1.0 mg/kg; assay type: functional; outline: as §1
Felis catus [16] = assay: Effect of compound on sympathetic nerve activity was measured in baroreceptor denervated cats at time 5min, after iv administration of 1.0 mg/kg; assay type: functional; outline: as §1
Felis catus [17] = assay: Effect of compound on blood pressure was measured in baroreceptor denervated cats at time 40min, after iv administration of 1.0 mg/kg; assay type: functional; outline: as §1
Felis catus [18] = assay: Effect of compound on sympathetic nerve activity was measured in baroreceptor denervated cats at time 0min, after iv administration of 1.0 mg/kg; assay type: functional; outline: as §1
Felis catus [19] = assay: Effect of compound on heart rate was measured in baroreceptor denervated cats at time 10min, after iv administration of 1.0 mg/kg; assay type: functional; outline: as §1
Felis catus [20] = assay: Effect of compound on sympathetic nerve activity was measured in baroreceptor denervated cats at time 40min, after iv administration of 1.0 mg/kg; assay type: functional; outline: as §1

COc1cc2c(cc1OC)C(CCN1CCN(c3ccc(F)cc3)CC1)OCCC2.Cl (stereo not given)
HR (Felis catus [1]): 230
Delta blood pressure (Rattus norvegicus [2]): Active
HR (Felis catus [3]): 231
HR (Felis catus [4]): 229
MAP (Felis catus [5]): 131
SNA (Felis catus [6]): 86%
HR (Felis catus [7]): 229
Delta blood pressure (Rattus norvegicus [8]): Active
MAP (Felis catus [9]): 109
MAP (Felis catus [10]): 95
SNA (Felis catus [11]): 76%
HR (Felis catus [12]): 232
MAP (Felis catus [13]): 75
SNA (Felis catus [14]): 96%
MAP (Felis catus [15]): 85
SNA (Felis catus [16]): 72%
MAP (Felis catus [17]): 107
SNA (Felis catus [18]): 100%
HR (Felis catus [19]): 230
SNA (Felis catus [20]): 88%
